Measurements published in ChEMBL document CHEMBL3739271, “Synthesis and evaluation of a series of resveratrol analogues as potent anti-cancer agents that target tubulin” (2015).
Activity calls are given as the source filed them. No cut-off for these calls is given here.

Tests used:
CCRF-CEM = assay: Cytotoxicity against human CCRF-CEM cells by SRB assay; assay type: functional
Outline: (§1)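 NCI 60 human tumor cell line panel, sulforhodamine B (SRB) protein-stain read-out. Compounds were first screened at a single dose of 10^-5 M, and selected compounds were then tested in a five-dose format. GI50 is the drug concentration giving a 50% reduction in net protein increase relative to control cells.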

[1] = Cytotoxicity against human HL-60(TB) cells by SRB assay; assay type: functional
Outline: (§2)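 NCI 60-cell-line panel using sulforhodamine B protein stain. Initial single-dose screen at 10^-5 M, then five-dose testing. GI50 is the drug concentration giving a 50% reduction in net protein increase relative to control cells.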

K562 = assay: Cytotoxicity against human K562 cells by SRB assay; assay type: functional; outline: as §1
[2] = Cytotoxicity against human MOLT4 cells by SRB assay; assay type: functional; details: MOLT-4; outline: as §1
[3] = Cytotoxicity against human RPMI8226 cells by SRB assay; assay type: functional; details: RPMI-8226; outline: as §1
SR = assay: Cytotoxicity against human SR cells by SRB assay; assay type: functional; outline: as §1
A549 = assay: Cytotoxicity against human A549 cells by SRB assay; assay type: functional; outline: as §1
[4] = Cytotoxicity against human HOP62 cells by SRB assay; assay type: functional; details: HOP-62; outline: as §1
[5] = Cytotoxicity against human HOP92 cells by SRB assay; assay type: functional; details: HOP-92; outline: as §1
NCI-H23 = assay: Cytotoxicity against human NCI-H23 cells by SRB assay; assay type: functional; outline: as §1
NCI-H522 = assay: Cytotoxicity against human NCI-H522 cells by SRB assay; assay type: functional; outline: as §1
[6] = Cytotoxicity against human COLO205 cells by SRB assay; assay type: functional; details: COLO 205; outline: as §1
[7] = Cytotoxicity against human HCC2998 cells by SRB assay; assay type: functional; details: HCC 2998; outline: as §1
[8] = Cytotoxicity against human HCT116 cells by SRB assay; assay type: functional; details: HCT-116; outline: as §1
[9] = Cytotoxicity against human HCT15 cells by SRB assay; assay type: functional; details: HCT-15; outline: as §1
HT-29 = assay: Cytotoxicity against human HT-29 cells by SRB assay; assay type: functional; outline: as §1
KM12 = assay: Cytotoxicity against human KM12 cells by SRB assay; assay type: functional; outline: as §1
[10] = Cytotoxicity against human SW620 cells by SRB assay; assay type: functional; details: SW-620; outline: as §1
[11] = Cytotoxicity against human SF268 cells by SRB assay; assay type: functional; details: SF-268; outline: as §1
[12] = Cytotoxicity against human SF295 cells by SRB assay; assay type: functional; details: SF-295; outline: as §1
[13] = Cytotoxicity against human SF539 cells by SRB assay; assay type: functional; details: SF-539; outline: as §1
[14] = Cytotoxicity against human SNB19 cells by SRB assay; assay type: functional; details: SNB-19; outline: as §1
[15] = Cytotoxicity against human SNB75 cells by SRB assay; assay type: functional; details: SNB-75; outline: as §1
U-251 = assay: Cytotoxicity against human U251 cells by SRB assay; assay type: functional; outline: as §1
[16] = Cytotoxicity against human LOXIMVI cells by SRB assay; assay type: functional; details: LOX IMVI; outline: as §2
M14 = assay: Cytotoxicity against human M14 cells by SRB assay; assay type: functional; outline: as §1
MDA-MB-435 = assay: Cytotoxicity against human MDA-MB-435 cells by SRB assay; assay type: functional; outline: as §1
SK-MEL-28 = assay: Cytotoxicity against human SK-MEL-28 cells by SRB assay; assay type: functional; outline: as §1
SK-MEL-5 = assay: Cytotoxicity against human SK-MEL-5 cells by SRB assay; assay type: functional; outline: as §1
[17] = Cytotoxicity against human UACC62 cells by SRB assay; assay type: functional; details: UACC-62; outline: as §1
[18] = Cytotoxicity against human IGROV1 cells by SRB assay; assay type: functional; details: IGROV-1; outline: as §2
[19] = Cytotoxicity against human OVCAR3 cells by SRB assay; assay type: functional; details: OVCAR-3; outline: as §1
[20] = Cytotoxicity against human OVCAR4 cells by SRB assay; assay type: functional; details: OVCAR-4; outline: as §1
NCI/ADR-RES = assay: Cytotoxicity against human NCI/ADR-RES cells by SRB assay; assay type: functional; outline: as §1
[21] = Cytotoxicity against human SKOV3 cells by SRB assay; assay type: functional; details: SK-OV-3; outline: as §1
786-0 = assay: Cytotoxicity against human 786-0 cells by SRB assay; assay type: functional; outline: as §1
A498 = assay: Cytotoxicity against human A498 cells by SRB assay; assay type: functional; outline: as §1
ACHN = assay: Cytotoxicity against human ACHN cells by SRB assay; assay type: functional; outline: as §1
[22] = Cytotoxicity against human UO31 cells by SRB assay; assay type: functional; details: UO-31; outline: as §1
MCF7 = assay: Cytotoxicity against human MCF7 cells by SRB assay; assay type: functional; outline: as §1
MDA-MB-231 = assay: Cytotoxicity against human MDA-MB-231 cells by SRB assay; assay type: functional; outline: as §1
[23] = Cytotoxicity against human Hs578T cells by SRB assay; assay type: functional; details: Hs-578T; outline: as §1
MDA-MB-468 = assay: Cytotoxicity against human MDA-MB-468 cells by SRB assay; assay type: functional; outline: as §1
MV4-11 [24] = assay: Anti-leukemia activity against human MV4-11 cells after 48 hrs by Annexin-V staining; assay type: functional; details: MV4-11, 48 h, read-out: LD50 (the source's name)
Outline: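 MV4-11 AML cells exposed to increasing compound concentrations for 24 and 48 h. Viability measured by Annexin V/7-AAD staining and expressed as percent Annexin V-/7-AAD- cells relative to control. N = 5, error bars SD. LD50 values derived from these curves.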

SK-MEL-2 = assay: Cytotoxicity against human SK-MEL-2 cells by SRB assay; assay type: functional; outline: as §1
CAKI-1 = assay: Cytotoxicity against human CAKI-1 cells by SRB assay; assay type: functional; outline: as §1
MV4-11 [25] = assay: Inhibition of alpha-tubulin polymerization in human MV4-11 cells at 25 to 100 nM after 2 hrs by Western blotting; assay type: cell-based
Outline: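 MV4-11 cells treated for 2 hours at 25, 50 and 100 nM. Microtubule polymerization then assessed by immunoblot.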

Compound `COc1ccc(/C=C(\C#N)c2ccc(OC)c(OC)c2)cc1O` has a GI50 (CCRF-CEM) of 30 nM, a GI50 [1] of 30 nM and a GI50 (K562) of 20 nM. For the same compound, the GI50 [2] was 50 nM, the GI50 [3] was 40 nM and the GI50 (SR) was 20 nM. For the same compound, the GI50 (A549) was 210 nM, the GI50 [4] was 30 nM and the GI50 [5] was 1690 nM. The GI50 (NCI-H23) was 70 nM, the GI50 (NCI-H522) was < 10 nM and the GI50 [6] was 1240 nM. It also gave a GI50 [7] of 1810 nM, a GI50 [8] of 40 nM and a GI50 [9] of 40 nM. It also gave a GI50 (HT-29) of 570 nM, a GI50 (KM12) of 20 nM and a GI50 [10] of 40 nM. For the same compound, the GI50 [11] was 60 nM, the GI50 [12] was 100 nM and the GI50 [13] was 20 nM. It also gave a GI50 [14] of 50 nM, a GI50 [15] of 20 nM and a GI50 (U-251) of 40 nM. For the same compound, the GI50 [16] was 60 nM, the GI50 (M14) was 30 nM and the GI50 (MDA-MB-435) was < 10 nM. For the same compound, the GI50 (SK-MEL-28) was 1110 nM, the GI50 (SK-MEL-5) was 40 nM and the GI50 [17] was 20 nM. For the same compound, the GI50 [18] was 60 nM, the GI50 [19] was 20 nM and the GI50 [20] was 1560 nM. For the same compound, the GI50 (NCI/ADR-RES) was 20 nM, the GI50 [21] was 50 nM and the GI50 (786-0) was 360 nM. The GI50 (A498) was 20 nM, the GI50 (ACHN) was 80 nM and the GI50 [22] was 60 nM. The GI50 (MCF7) was 30 nM, the GI50 (MDA-MB-231) was 40 nM and the GI50 [23] was 30 nM. The GI50 (MDA-MB-468) was 40 nM and the CC50 (MV4-11 [24]) was 353 nM.

In the case of `COc1ccc(/C=C(/C#N)c2cc(OC)c(OC)c(OC)c2)cc1O`, the GI50 (CCRF-CEM) is reported as < 10 nM, the GI50 [1] is reported as < 10 nM and the GI50 (K562) is reported as < 10 nM. The GI50 [2] was < 10 nM, the GI50 [3] was < 10 nM and the GI50 (SR) was < 10 nM. For the same compound, the GI50 (A549) was < 10 nM, the GI50 [5] was < 10 nM and the GI50 (NCI-H23) was < 10 nM. For the same compound, the GI50 (NCI-H522) was < 10 nM, the GI50 [6] was 300 nM and the GI50 [7] was < 10 nM. For the same compound, the GI50 [8] was < 10 nM, the GI50 [9] was < 10 nM and the GI50 (HT-29) was 320 nM. For the same compound, the GI50 (KM12) was < 10 nM, the GI50 [10] was < 10 nM and the GI50 [11] was < 10 nM. For the same compound, the GI50 [12] was 10 nM, the GI50 [13] was < 10 nM and the GI50 [14] was < 10 nM. The GI50 [15] was < 10 nM, the GI50 (U-251) was < 10 nM and the GI50 [16] was < 10 nM. For the same compound, the GI50 (M14) was < 10 nM, the GI50 (MDA-MB-435) was < 10 nM and the GI50 (SK-MEL-2) was < 10 nM. The GI50 (SK-MEL-28) was < 10 nM, the GI50 (SK-MEL-5) was < 10 nM and the GI50 [17] was < 10 nM. For the same compound, the GI50 [18] was < 10 nM, the GI50 [19] was < 10 nM and the GI50 [20] was < 10 nM. The GI50 (NCI/ADR-RES) was < 10 nM, the GI50 [21] was < 10 nM and the GI50 (786-0) was 20 nM. For the same compound, the GI50 (A498) was < 10 nM, the GI50 (ACHN) was < 10 nM and the GI50 (CAKI-1) was < 10 nM. The GI50 [22] was < 10 nM, the GI50 (MCF7) was < 10 nM and the GI50 (MDA-MB-231) was < 10 nM. For the same compound, the GI50 [23] was < 10 nM, the GI50 (MDA-MB-468) was < 10 nM and the CC50 (MV4-11 [24]) was 2.5 nM. The inhibition (MV4-11 [25]) was “Active”.

In the case of `COc1ccc(/C=C(/C#N)c2ccc(OC)c(OC)c2)cc1O`, the GI50 (CCRF-CEM) is reported as 40 nM, the GI50 [1] is reported as 30 nM and the GI50 (K562) is reported as 30 nM. It also gave a GI50 [2] of 70 nM, a GI50 [3] of 50 nM and a GI50 (SR) of 30 nM. It also gave a GI50 (A549) of 250 nM, a GI50 [4] of 30 nM and a GI50 [5] of 860 nM. The GI50 (NCI-H23) was 80 nM, the GI50 (NCI-H522) was 10 nM and the GI50 [6] was 1260 nM. For the same compound, the GI50 [7] was 170 nM, the GI50 [8] was 30 nM and the GI50 [9] was 30 nM. For the same compound, the GI50 (HT-29) was 620 nM, the GI50 (KM12) was 40 nM and the GI50 [10] was 40 nM. For the same compound, the GI50 [11] was 80 nM, the GI50 [12] was 580 nM and the GI50 [13] was 20 nM. The GI50 [14] was 40 nM, the GI50 [15] was 20 nM and the GI50 (U-251) was 50 nM. The GI50 [16] was 70 nM, the GI50 (M14) was 20 nM and the GI50 (MDA-MB-435) was < 10 nM. It also gave a GI50 (SK-MEL-28) of 1270 nM, a GI50 (SK-MEL-5) of 50 nM and a GI50 [18] of 70 nM. The GI50 [19] was 20 nM, the GI50 [20] was 1070 nM and the GI50 (NCI/ADR-RES) was 20 nM. It also gave a GI50 [21] of 50 nM, a GI50 (786-0) of 240 nM and a GI50 (A498) of 20 nM. For the same compound, the GI50 (ACHN) was 90 nM, the GI50 (CAKI-1) was 420 nM and the GI50 [22] was 90 nM. It also gave a GI50 (MCF7) of 30 nM, a GI50 (MDA-MB-231) of 50 nM and a GI50 [23] of 30 nM. It also gave a GI50 (MDA-MB-468) of 40 nM and a CC50 (MV4-11 [24]) of 409 nM.
